ChEMBL document CHEMBL1123170, “Drug design via pharmacophore identification. Dopaminergic activity of 3H-benz[e]indol-8-amines and their mode of interaction with the dopamine receptor” (1986)
Activity calls are given as the source filed them. The calls are words filed in the database; no cut-off is given here.

How the values were obtained:
Mus musculus = experiment: Compound was tested for its ability to antagonize the catalepsy produced in mice after sc administration; type: functional
In short: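 Male Swiss albino mice (21-25 g), groups of 10-12. Reserpine 5 mg/kg ip given 17 h before sc test drug. Catalepsy checked before dosing and at 0.5, 1, 2, 3.5 and 5 h: mouse placed on a rubber stopper (5 cm diameter, 2.5 cm high) for 3 min; staying on counts as cataleptic. Quantal ED50 = dose reversing catalepsy in 50% of mice.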

Rattus norvegicus [1] = experiment: Compound was evaluated for its ability to induce locomotion in rats rendered akinetic by bilateral anterolateral hyphalamic injection of 6-OHDA at 10 Po mg/kg dose after sc administration; type: functional
In short: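 Male Sprague-Dawley rats with bilateral 6-OHDA lesions of the anterolateral hypothalamus were tested 4 days after lesioning, dosed, and placed in an open field. Ambulation (all four limbs placed in one square = one score) was counted over six 2-min periods within 2 h. Result is the cumulative ambulation score, mean ± SEM. Doses refer to the base.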

Rattus norvegicus [2] = experiment: Contralateral turning characteristic was measured in rat at 5 po mg/kg dose; type: functional
In short: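 Male Sprague-Dawley rats with unilateral 6-OHDA lesions of the nigrostriatal pathway, in groups of 4-5, were reused at intervals of at least 1 week. After dosing, each rat was placed straight into a rotometer and recorded continuously until rotation ceased. Result is total contralateral turns, mean ± SEM. Doses refer to the base.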

Rattus norvegicus [3] = experiment: Compound was evaluated for its ability to induce locomotion in rats rendered akinetic by bilateral anterolateral hyphalamic injection of 6-OHDA at 30 mg/kg dose after sc administration; I=Inactive; type: functional, organism-based; set-up: dose 30 mg/kg
In short: (§1)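 Male Sprague-Dawley rats with 6-OHDA lesions of the anterolateral hypothalamus on both sides; tested 4 days after lesioning. Compound given sc, then rats placed in an open field. Ambulation recorded in 2-min periods across 2 h; one score = all four limbs placed in one square. Readout is the cumulative ambulation score (mean ± SEM).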

Rattus norvegicus [4] = experiment: Compound was evaluated for its ability to induce locomotion in rats rendered akinetic by bilateral anterolateral hyphalamic injection of 6-OHDA at 10 mg/kg dose after sc administration; type: functional; conditions: route subcutaneous; in short: as §1
[5] = target: Dopamine receptor (Rattus norvegicus) (UniProt P25115+P19020+P30729+P18901+P61169); experiment: Dopamine receptor agonistic activity measured as Contralateral turning characteristic was measured in rat at 2.5 Sc mg/kg dose; type: functional, organism-based
In short: (§2)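 Male Sprague-Dawley rats with unilateral 6-OHDA nigrostriatal lesions, groups of 4-5, reused at least 1 week apart. Dosed po or sc as stated, placed at once in a rotometer, and rotation recorded continuously until it stopped. Readout is total contralateral turns (mean ± SEM). Doses given as base.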

Rattus norvegicus [6] = experiment: Ability to induce locomotion in rats rendered akinetic by bilateral anterolateral hyphalamic injection of 6-OHDA at 2.5 mg/kg dose after sc administration; type: functional; conditions: route subcutaneous; in short: as §1
Rattus norvegicus [7] = experiment: Effect of pretreatment with alpha-MPT on the rotational behavior induced by the compound (5 mg/kg, sc) in rats with 6-OHDA induced lesions (indicates that it acted directly on DA receptors); type: functional
Rattus norvegicus [8] = experiment: Compound was evaluated for its ability to induce locomotion in rats rendered akinetic by bilateral anterolateral hyphalamic injection of 6-OHDA at 2.5 mg/kg dose after sc administration; type: functional; conditions: route subcutaneous; in short: as §1
Rattus norvegicus [9] = experiment: Contralateral turning characteristic of dopamine agonist was measured in rat at 10 Sc mg/kg dose; type: functional; in short: as §2
Rattus norvegicus [10] = experiment: Contralateral turning characteristic of dopamine agonist was measured in rat at 10 Po mg/kg dose; type: functional; in short: as §2

CC(C)C[C@H]1C(=O)N2CCC[C@H]2[C@]2(O)O[C@](NC(=O)[C@@H]3C=C4c5cccc6[nH]c(Br)c(c56)C[C@H]4N(C)C3)(C(C)C)C(=O)N12 [BROMOCRIPTINE] showed an ED50 (Mus musculus) of 2.3 mg/kg, an Ambulation score (Rattus norvegicus [1]) of 112 and an Activity (Rattus norvegicus [2]) of 1805.
CN(C)C1CCc2ccc3c(ccn3C)c2C1 (stereo not given) was tested, and the ED50 (Mus musculus) was > 30 mg/kg and the Ambulation score (Rattus norvegicus [3]) was “inactive”.
For CCCN(CCC)C1CCc2ccc3c(ccn3C)c2C1 (stereo not given), the ED50 (Mus musculus) was 5 mg/kg, the Ambulation score (Rattus norvegicus [4]) was <100 and the Activity [5] was < 300.
Compound CCCN(CCC)C1CCc2ccc3[nH]ccc3c2C1 (stereo not given) has an Ambulation score (Rattus norvegicus [6]) of 287, an ED50 (Mus musculus) of 2.3 mg/kg and an Activity (Rattus norvegicus [7]) of 3460.
Work on CN(C)C1CCc2ccc3[nH]ccc3c2C1 (stereo not given) yielded an Ambulation score (Rattus norvegicus [8]) of 378, an ED50 (Mus musculus) of 5.8 mg/kg and an Activity (Rattus norvegicus [9]) of 4540. It also gave an Activity (Rattus norvegicus [10]) of 4947.
